Measurements reported in ChEMBL document CHEMBL1140307, “Design and synthesis of alpha-aryloxyphenylacetic acid derivatives: a novel class of PPARalpha/gamma dual agonists with potent antihyperglycemic and lipid modulating activity” (J Med Chem, 2005).
pEC50, pIC50: −log10 of the molar value.

Key:
[1] = biological target: T1, Peroxisome proliferator-activated receptor alpha (Homo sapiens, UniProt Q07869); assay: In vitro binding affinity for human PPAR alpha
T1 sequence (Q07869 whole entry): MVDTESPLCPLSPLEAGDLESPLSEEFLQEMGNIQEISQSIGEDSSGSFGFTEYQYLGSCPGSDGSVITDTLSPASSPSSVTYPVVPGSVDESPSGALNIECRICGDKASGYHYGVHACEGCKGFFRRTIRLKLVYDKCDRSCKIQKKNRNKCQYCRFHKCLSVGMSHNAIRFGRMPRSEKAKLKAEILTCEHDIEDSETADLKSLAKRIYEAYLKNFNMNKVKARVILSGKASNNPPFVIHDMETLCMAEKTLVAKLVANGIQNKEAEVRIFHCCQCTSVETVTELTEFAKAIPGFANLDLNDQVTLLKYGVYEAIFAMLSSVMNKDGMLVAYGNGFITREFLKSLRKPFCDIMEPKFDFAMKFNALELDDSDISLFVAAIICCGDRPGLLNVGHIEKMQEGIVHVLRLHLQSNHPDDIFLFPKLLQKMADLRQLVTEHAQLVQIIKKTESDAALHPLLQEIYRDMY

[2] = biological target: T2, Peroxisome proliferator-activated receptor gamma (Homo sapiens, UniProt P37231); assay: In vitro binding affinity for human PPAR gamma
T2 sequence (P37231 whole entry): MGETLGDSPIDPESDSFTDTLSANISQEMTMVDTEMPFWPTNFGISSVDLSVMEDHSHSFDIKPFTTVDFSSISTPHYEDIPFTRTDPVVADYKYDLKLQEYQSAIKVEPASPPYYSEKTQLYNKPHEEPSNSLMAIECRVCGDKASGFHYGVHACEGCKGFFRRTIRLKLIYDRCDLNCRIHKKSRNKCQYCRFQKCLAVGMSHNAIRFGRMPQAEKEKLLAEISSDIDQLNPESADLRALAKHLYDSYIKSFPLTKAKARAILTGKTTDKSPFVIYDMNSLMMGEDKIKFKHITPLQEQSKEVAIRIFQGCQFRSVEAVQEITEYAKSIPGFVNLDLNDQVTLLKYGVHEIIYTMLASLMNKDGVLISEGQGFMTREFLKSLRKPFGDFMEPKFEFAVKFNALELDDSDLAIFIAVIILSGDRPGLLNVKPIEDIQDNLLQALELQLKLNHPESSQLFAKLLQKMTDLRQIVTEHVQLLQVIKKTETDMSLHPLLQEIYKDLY

[3] = biological target: T2, Peroxisome proliferator-activated receptor gamma; assay: Agonist response against human PPAR gamma in transactivation assay; type: functional
[4] = biological target: T1, Peroxisome proliferator-activated receptor alpha; assay: Agonist response against human PPAR alpha in transactivation assay
Cricetinae gen. sp. [5] = assay: Effect (100 mpk) on serum cholesterol in hamster; type: functional
Procedure, shortened: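 Male Golden Syrian hamsters on normal rodent chow, dosed orally with test compound (9 days per table legend). Serum total cholesterol and triglyceride were measured in mg/dL. Values are group means, expressed as % change versus the vehicle-treated control group.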

Cricetinae gen. sp. [6] = assay: Percentage change in the serum triglyceride upon administration of compound (100 mpk) in hamster; type: functional
Procedure, shortened: (§1)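 Male Golden Syrian hamsters were fed normal rodent chow and dosed orally once daily with compound. Serum total cholesterol and triglyceride were measured and expressed as percent change versus vehicle controls.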

Cricetinae gen. sp. [7] = assay: Percentage change in the serum cholesterol upon administration of compound (100 mpk) in hamster; type: functional; procedure, shortened: as §1
Mesocricetus auratus = species on record: Mesocricetus auratus; assay: Effect (100 mpk) on serum triglyceride in Golden Syrian hamster
Canis familiaris [8] = assay: Percentage change in the serum cholesterol upon administration of compound (100 mpk) in dogs
Canis familiaris [9] = assay: Percentage change in the serum cholesterol upon administration of compound (20 mpk) in dogs; type: functional, Canis lupus familiaris
Procedure, shortened: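 Male Beagle dogs were housed individually on a cholesterol-free chow diet, five per group. Baseline serum cholesterol was taken from weekly jugular bleeds before the study. Compound suspended in 0.5% methylcellulose was gavaged daily for 2 weeks. Serum cholesterol was measured during and after dosing and reported as mean percent change (n = 5).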

Rattus norvegicus [10] = assay: Effect (150 mg/kg) on PPAR gamma- mediated effects measured as change in brown adipose tissue weight in rats; type: functional
Procedure, shortened: (§2)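 Male Sprague-Dawley rats (about 200 g, n = 6) were fed rodent chow and gavaged once daily for 2 weeks with compound in 0.5% methylcellulose. Body weight was recorded on days 1, 4, 6, 8, 11 and 14. Rats were euthanized with CO2 24 h after the last dose, and BAT, heart and liver were weighed. Blood was taken by heart puncture for hematocrit. Results are mean ± SD versus vehicle.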

Rattus norvegicus [11] = assay: Effect (150 mg/kg) on PPAR gamma- mediated effects measured as change in body weight in rats; type: functional; procedure, shortened: as §2
Rattus norvegicus [12] = assay: Effect (150 mg/kg) on PPAR gamma- mediated effects measured as change in liver weight in rats; type: functional; procedure, shortened: as §2
Rattus norvegicus [13] = assay: Effect (150 mg/kg) on PPAR gamma- mediated effects measured as change in heart weight in rats; type: functional; procedure, shortened: as §2
Rattus norvegicus [14] = assay: Effect (150 mg/kg) on PPAR gamma- mediated effects measured as change in hematocrit weight in rats; type: functional; procedure, shortened: as §2

SMILES	pIC50 [1]	pIC50 [2]	pEC50 [3]	pEC50 [4]	other results
CCCc1cc(C(=O)CC)cc(CCC)c1CC(C(=O)O)c1ccc(C(C)C)cc1 (centres undefined)	< 4.82	< 4.30			
CCCc1cc2c(oc(=O)n2CCC)c(CCC)c1O[C@H](C(=O)O)c1ccc(C(C)C)cc1	6.82	7.06	6.92		
CCCc1cc2c(oc(=O)n2CC2CC2)c(CCC)c1O[C@H](C(=O)O)c1ccc(C(C)C)cc1	6.89	6.92	6.48		
CCCc1cc2c(=O)n(C3CCCCC3)oc2c(CCC)c1O[C@H](C(=O)O)c1ccc(C(C)C)cc1	< 4.82	6.36			
CCCc1cc(C(=O)CC)cc(CCC)c1O[C@H](C(=O)O)c1ccc(CC)cc1	7.19	6.68	6.32	7.12	
CCCc1cc(C(=O)CC)cc(CCC)c1O[C@H](C(=O)O)c1ccc(OC(C)C)cc1	7.37	6.70		6.96	
CC(C)OC(=O)C(C)(C)Oc1ccc(C(=O)c2ccc(Cl)cc2)cc1 [FENOFIBRATE]					Cholesterol level (Cricetinae gen. sp. [5]): 91 mg/dL; Change (Cricetinae gen. sp. [6]): -26%; Change (Cricetinae gen. sp. [7]): -29%; Triglyceride level (Mesocricetus auratus): 244 mg/dL; Change (Canis familiaris [8]): -23.5%; Change (Canis familiaris [9]): -4.7%
CCCc1cc2c(=O)n(C(C)C)oc2c(CCC)c1O[C@H](C(=O)O)c1ccc(C(C)C)cc1	6.64	6.80	6.37	6.57	
CCCc1cc(C(=O)CC)cc(CCC)c1OC(C(=O)O)c1ccccc1 (centres undefined)	7.29	5.56		7.00	
CCCc1cc2c(=O)n(C)oc2c(CCC)c1O[C@H](C(=O)O)c1ccccc1	6.07	5.42	6.41	6.17	
CN(CCOc1ccc(CC2SC(=O)NC2=O)cc1)c1ccccn1 (centres undefined) [ROSIGLITAZONE]					BAT (Rattus norvegicus [10]): 1.03 g; Body weight (Rattus norvegicus [11]): 322 g; Liver weight (Rattus norvegicus [12]): 16.6 g; Heart weight (Rattus norvegicus [13]): 1.46 g; Hematocrit (Rattus norvegicus [14]): 41.3%
CCCc1cc(C(=O)C(C)(C)C)cc(CCC)c1OC(C(=O)O)c1ccccc1 (centres undefined)	6.89	5.57		6.80	
CCCc1cc2c(=O)n(C(C)C)oc2c(CCC)c1O[C@H](C(=O)O)c1ccc(CC(C)C)cc1	6.10	6.59	6.43		
CCCc1cc(C(=O)CC)cc(C)c1OC(C(=O)O)c1ccc(C(C)C)cc1 (centres undefined)	6.80	6.59	6.71	6.80	
CCCc1cc2c(oc(=O)n2C)c(CCC)c1O[C@H](C(=O)O)c1ccc(C(C)C)cc1	6.41	7.07	6.19		
CCC(=O)c1cc(Cl)c(OC(C(=O)O)c2ccccc2)c(Cl)c1 (centres undefined)	5.80	< 4.30			
